Where two headings read alike, the source gives them in different places.
Tests used:
[1] = test system: T.b. rhodesiense STIB 900 trypomastigotes; assay: In vitro growth inhibition of T. b. rhodesiense bloodstream form trypomastigotes; assay type: cell-based, Trypanosoma brucei rhodesiense; conditions: for activity designation against T.b. rhodesiense: classes by IC50 criteria of b15
[2] = test system: T. cruzi Tulahuen C4 amastigotes; assay: In vitro growth inhibition of T. cruzi amastigotes in infected L6 myoblasts; assay type: cell-based, Trypanosoma cruzi; conditions: for activity designation against T. cruzi: classes by IC50 criteria of b15; for fold increase of T. cruzi IC50 compared to the nitro-containing analog: non-nitro triazoles 19 and 31 versus 17 and 29
[3] = test system: L6 cells (rat skeletal myoblasts); assay: Cytotoxicity assessment using L6 cells; assay type: cell-based; conditions: read-out: Cytotox. L6 IC-50
[4] = test system: L. donovani MHOM-ET-67/L82 axenic amastigotes; assay: In vitro growth inhibition of axenically cultured L. donovani amastigotes; assay type: cell-based, Leishmania donovani; conditions: SI = IC50 in L6 cells / IC50 in parasites
[5] = 15 mg/kg given i.p. for 30 days; cited from earlier work
T. cruzi = conditions: 2 mg/kg/day for 50 days, mice, acute phase of infection; cited from earlier work
[6] = Reduction potential by cyclic voltammetry; assay type: physicochemical; conditions: cyclic voltammetry relative to Ag/AgCl
Outline: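 Half-wave reduction potentials (E1/2) measured by cyclic voltammetry against an Ag/AgCl reference electrode, using a carbon mesh working electrode and a Pt wire counter electrode. The supporting electrolyte was 0.1M tetrabutylammonium hexafluorophosphate (TBAPF6).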

[7] = cited from earlier work
[8] = SI = IC50 in L6 cells / IC50 in parasites

With “6-Methyl-4-N-[3-(2-nitro-1H-1,2,4-triazol-1-yl)propyl]-pyrimidin-2,4-diamine hydrochloride [Compound 22]” the “T.b.rhodesiense SI” value [1, 8] was greater than 131, the “T. cruzi SI” value [2, 8] was greater than 8 and the “activity designation against T. cruzi” value [2] was “moderately active (IC50 = 4.0-60 μM)”. The IC50 [3] was greater than 286 µM and the “L. donovani axen. SI” value [4] was “∼3”.

For `Cl.O=[N+]([O-])c1ncn(CCCNc2c3ccccc3nc3ccccc23)n1` [Compound 1, 9-[(3-nitro-1H-1,2,4-triazolyl)-propylamino]acridine hydrochloride], the toxicity in vivo [5] is listed as “demonstrated toxicity”, the fraction of cures (T. cruzi) is listed as 20% and the peripheral parasite levels (T. cruzi) is listed as “rapid and persistent drop”.

`Cl.O=[N+]([O-])c1nccn1CCCNc1nc(-c2ccccc2)nc2ccccc12` [Compound 8, N-[3-(2-Nitro-1H-imidazol-1-yl)propyl]-2-phenylquinazolin-4-amine hydrochloride] showed an E1/2 reduction potential ([6]; in DMSO) of -1.03 V.

For `Cc1cc(NCCCn2ccnc2[N+](=O)[O-])nc(N)n1.Cl` [Compound 11, 6-Methyl-4-N-[3-(2-nitro-1H-imidazol-1-yl)propyl]-pyrimidin-2,4-diamine hydrochloride], the “L. donovani axen. SI” value [4] was “∼3”.

For `Cl.O=[N+]([O-])c1ncn(CCCCNc2ccnc3cc(Cl)ccc23)n1` [Compound 17, 7-Chloro-N-[4-(3-nitro-1H-1,2,4-triazol-1-yl)butyl]quinolin-4-amine hydrochloride], the “activity designation against T.b. rhodesiense” value [1] was “active” and the E1/2 reduction potential ([6]; in CH3CN) was -1.18 V.

In the case of `Cl.Clc1ccc2c(NCCCCn3cncn3)ccnc2c1` [Compound 19, 7-Chloro-N-[4-(1H-1,2,4-triazol-1-yl)butyl]quinolin-4-amine], the “fold increase of T. cruzi IC50 compared to the nitro-containing analog” value [2] is reported as 658 fold and the “L. donovani axen. SI” value [4] is reported as “∼1”.

With `Cl.O=[N+]([O-])c1ncn(CCCNc2nc(-c3ccccc3)nc3ccccc23)n1` [Compound 20, N-[3-(3-Nitro-1H-1,2,4-triazol-1-yl)propyl]-2-phenyl-quinazolin-4-amine hydrochloride] the E1/2 reduction potential ([6]; in DMSO) was -1.04 V.

In the case of `O=C1C(Cl)=C(NCCCn2cnc([N+](=O)[O-])n2)C(=O)c2ccccc21` [Compound 25, 2-Chloro-3-{[3-(3-nitro-1H-1,2,4-triazol-1-yl)propyl]amino}-1,4-dihydronaphthalene-1,4-dione], the “fold greater effect on T. cruzi growth than 2-nitroimidazole counterpart” value ([2]; 3-nitrotriazole versus its 2-nitroimidazole analog) is reported as 2 fold.

With `Cl.O=[N+]([O-])c1nccn1CCCNCc1cc(C(F)(F)F)cc(C(F)(F)F)c1` [Compound 26] the “L. donovani axen. SI” value [4] was “∼2”.

In the case of `Cl.O=[N+]([O-])c1ncn(CCCNCc2cc(C(F)(F)F)cc(C(F)(F)F)c2)n1` [Compound 29, {[3,5-bis(Trifluoromethyl)phenyl]methyl}[3-(3-nitro-1H-1,2,4-triazol-1-yl)propyl]amine hydrochloride], the “activity designation against T. cruzi” value [2] is reported as “active” and the E1/2 reduction potential ([6]; in DMSO) is reported as -1.07 V.

In the case of `Cl.FC(F)(F)c1cc(CNCCCCn2cncn2)cc(C(F)(F)F)c1` [Compound 31, {[3,5-bis(Trifluoromethyl)phenyl]methyl}[4-(1H-1,2,4-triazol-1-yl)butyl]amine hydrochloride], the “fold increase of T. cruzi IC50 compared to the nitro-containing analog” value [2] is reported as 730 fold.

For `Cl.O=[N+]([O-])c1ncn(CCCNCc2ccc(C(F)(F)F)cc2)n1` [Compound 37, [3-(3-Nitro-1H-1,2,4-triazol-1-yl)propyl]({[4-(trifluoromethyl)phenyl]methyl})amine hydrochloride], the “activity designation against T. cruzi” value [2] was “active”.

For `Cl.O=[N+]([O-])c1ncn(CCCN(Cc2ccc(C(F)(F)F)cc2)Cc2ccc(C(F)(F)F)cc2)n1` [Compound 38, [3-(3-Nitro-1H-1,2,4-triazol-1-yl)propyl]bis({[4-(trifluoromethyl)phenyl]methyl})amine hydrochloride], the “activity designation against T.b. rhodesiense” value [1] was “active”, the “activity designation against T. cruzi” value [2] was “active” and the E1/2 reduction potential ([6]; in DMSO) was -1.06 V.

With `Cl.Cl.O=[N+]([O-])c1nccn1CCCN1CCN(Cc2ccc(C(F)(F)F)cc2)CC1` [Compound 39, 1-[3-(2-Nitro-1H-imidazol-1-yl)propyl]-4-{[4-(trifluoromethyl)phenyl]methyl}piperazine dihydrochloride] the “L. donovani axen. SI” value [4] was “∼1”.

With `Cl.Cl.O=[N+]([O-])c1ncn(CCCN2CCN(Cc3ccc(C(F)(F)F)cc3)CC2)n1` [Compound 40, 1-[3-(3-Nitro-1H-1,2,4-triazol-1-yl)propyl]-4-{[4-(trifluoromethyl)phenyl]methyl}piperazine dihydrochloride] the SI ([2]; Table 2, T. cruzi, IC50 in L6 cells / IC50 in parasites) was greater than 562.

Compound `Cl.Cl.O=[N+]([O-])c1ncn(CCCCN2CCN(Cc3ccc(C(F)(F)F)cc3)CC2)n1` [Compound 41, 1-[4-(3-Nitro-1H-1,2,4-triazol-1-yl)butyl]-4-{[4-(trifluoromethyl)phenyl]methyl}piperazine dihydrochloride] has an E1/2 reduction potential ([6]; in DMSO) of -1.04 V.

For `Cl.Cl.O=[N+]([O-])c1ncn(CCCN2CCN(c3ccc(C(F)(F)F)cc3)CC2)n1` [Compound 42, 1-[3-(3-Nitro-1H-1,2,4-triazol-1-yl)propyl]-4-[4-(trifluoromethyl)phenyl]piperazine dihydrochloride], the “fold increased antichagasic activity compared to 40 and 41” value ([2]; T. cruzi in vitro) was “about 10 fold”.

For `CC1CS(=O)(=O)CCN1/N=C/c1ccc([N+](=O)[O-])o1` (centres unmarked) [Nifurtimox, 4-(5-nitrofurfurylidenamino)-3-methylthio-morpholine-1,1-dioxide], the E1/2 reduction potential [7] is given as -0.88 V.

From article PMC3258117 (Journal of Medicinal Chemistry, 2011)
